Measurements as given in ChEMBL document CHEMBL1154527, “Tethered indoles as functionalizable ligands for the estrogen receptor” (Bioorg Med Chem Lett, 2009).

Tests used:
[1] = target: T1, Estrogen receptor (Homo sapiens) (UniProt P03372); assay: Relative binding affinity to ERalpha by radiometric binding assay relative to estradiol
T1 sequence (whole entry): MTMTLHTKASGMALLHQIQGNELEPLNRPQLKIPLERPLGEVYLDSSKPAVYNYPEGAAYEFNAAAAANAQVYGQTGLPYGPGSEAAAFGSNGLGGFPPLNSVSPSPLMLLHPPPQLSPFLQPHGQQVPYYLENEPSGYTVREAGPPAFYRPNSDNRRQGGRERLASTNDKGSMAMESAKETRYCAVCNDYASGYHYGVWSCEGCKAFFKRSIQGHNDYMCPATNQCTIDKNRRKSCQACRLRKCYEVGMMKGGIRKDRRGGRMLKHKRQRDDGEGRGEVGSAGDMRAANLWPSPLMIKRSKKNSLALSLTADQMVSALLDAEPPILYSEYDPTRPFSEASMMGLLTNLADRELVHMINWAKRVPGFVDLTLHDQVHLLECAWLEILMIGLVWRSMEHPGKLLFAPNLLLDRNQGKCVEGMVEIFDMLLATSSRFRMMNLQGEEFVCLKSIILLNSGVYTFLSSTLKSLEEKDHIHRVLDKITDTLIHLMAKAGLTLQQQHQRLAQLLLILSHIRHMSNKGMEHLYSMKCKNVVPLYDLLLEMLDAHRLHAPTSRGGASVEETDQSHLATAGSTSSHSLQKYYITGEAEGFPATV
In short: (§1)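 RBA values for the PAMAM-dendrimer conjugate are calculated from the concentration of attached ligand rather than that of the conjugate.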

[2] = target: Estrogen receptor beta (Homo sapiens) (UniProt Q92731); assay: Relative binding affinity to ERbeta by radiometric binding assay relative to estradiol; in short: as §1
Chain of Estrogen receptor beta (Homo sapiens) (Q92731 whole entry): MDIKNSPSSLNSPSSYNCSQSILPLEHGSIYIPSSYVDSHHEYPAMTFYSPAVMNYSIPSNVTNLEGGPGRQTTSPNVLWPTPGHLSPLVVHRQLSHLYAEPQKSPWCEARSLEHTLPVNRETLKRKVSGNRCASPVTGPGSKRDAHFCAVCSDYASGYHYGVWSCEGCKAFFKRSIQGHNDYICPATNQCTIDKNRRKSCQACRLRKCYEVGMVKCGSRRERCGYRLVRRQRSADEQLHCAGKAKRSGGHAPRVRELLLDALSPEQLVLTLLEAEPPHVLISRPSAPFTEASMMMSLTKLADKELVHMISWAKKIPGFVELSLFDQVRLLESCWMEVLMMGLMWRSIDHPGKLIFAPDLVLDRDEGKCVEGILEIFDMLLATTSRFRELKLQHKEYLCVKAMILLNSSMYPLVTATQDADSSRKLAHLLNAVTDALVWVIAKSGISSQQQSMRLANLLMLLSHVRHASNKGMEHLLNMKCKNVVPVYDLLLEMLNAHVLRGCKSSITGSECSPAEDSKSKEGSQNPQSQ

Compound | relative binding affinity (RBA) [1] | relative binding affinity (RBA) [2]
CC(=O)NCCNCc1ccc(OCCCn2c(-c3ccc(O)cc3)c(C)c3cc(O)ccc32)cc1 | 2.17 | 0.24
CCSC(SCC)c1ccc(OCCCn2c(-c3ccc(O)cc3)c(C)c3cc(O)ccc32)cc1 | – | 0.084
Cc1c(-c2ccc(O)cc2)n(CCCCCCO)c2ccc(O)cc12 | 13 | 1.4
Cc1c(-c2ccc(O)cc2)n(Cc2ccc(O)cc2)c2ccc(O)cc12 | 10 | 1
Cc1ccc(C(=O)NCCCCn2c(-c3ccc(O)cc3)c(C)c3cc(O)ccc32)cc1 | – | 0.048
CCCCOc1ccc(Cn2c(-c3ccc(O)cc3)c(C)c3cc(O)ccc32)cc1 | – | 1.2
CCCCOCCCCCCn1c(-c2ccc(O)cc2)c(C)c2cc(O)ccc21 | – | 3
COc1ccc(Cn2c(-c3ccc(O)cc3)c(C)c3cc(O)ccc32)cc1 | 11 | 6.5
COCCCCCCn1c(-c2ccc(O)cc2)c(C)c2cc(O)ccc21 | 11 | 2
